Publication PMC7236545 (Journal of the American Chemical Society, 2020)
pIC50: −log10 of the molar value.

Tested on: HCT116 (wild-type APC) cells
Test: Cell viability / toxicity in HCT116
Format: cell-based
Conditions: Homo sapiens, HCT-116, read-out: IC50 (viability / growth inhibition)
Procedure, shortened: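 Dose-response toxicity assay of test compound on human HCT116 (APC wild-type) cells. Cells are kept in low-serum medium (0.2% FBS with growth factors), not fully defined medium. IC50 is the concentration that reduces cell viability by 50%.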

With `CC[C@H](C)C(=O)O[C@H]1CCC=C2C=C[C@H](C)[C@H](CC[C@@H](O)C[C@@H](O)CC(=O)O)[C@H]21` [Compactin, compactin] the pIC50 was ~4.73.
